From PubChem
A selection: hits, their analogues and other compounds. The true share with any hit is near 2.6%.
INS-1E GSIS act: GLuc luminescence reporter in INS-1E cells, primary screen for activators of glucose-dependent secretion of insulin; AID 743287; 370,000 tested, 0.61% active; activation, % at 16.6 µM; INS-1E GLuc reporter insulin secretion, 2-3 h;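 active = lowest replicate activation of at least 40%, so every replicate reaches that level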;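 also: 0% = median of neutral control wells and 100% = median of IBMX positive control wells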
rRNA inh HTS: inhibits bacterial ribosomal RNA function over humanized ribosomes; AID 720706; E. coli WT GFP vs humanized-ribosome RFP mutants, fluorescence, 24 h; active compounds read low; DMSO median 0, no signal -100; GFP signal change (wild-type ribosome), % (no concentration beside the values); 350,000 tested, 1.6% active;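 active = significant combined selectivity score with lowered wild-type GFP, culture density cut under 30%, mutant RFP and density less affected; inactive = any of these conditions unmet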
MLL AF4-AF9 inh: inhibitors of human MLL-AF4/AF9 interaction; P42568; 350,000 tested, 0.47% active; AID 651704; inhibition, % at 10 µM; AlphaScreen, biotin-AF4 peptide binding to FLAG-AF9;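 active = every replicate reaching a set inhibition limit, whatever the replicate mean, cut at about 25% in these data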;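 also: 0% = plate neutral control median and 100% = total signal loss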
Target sequence (P42568 whole entry, looked up): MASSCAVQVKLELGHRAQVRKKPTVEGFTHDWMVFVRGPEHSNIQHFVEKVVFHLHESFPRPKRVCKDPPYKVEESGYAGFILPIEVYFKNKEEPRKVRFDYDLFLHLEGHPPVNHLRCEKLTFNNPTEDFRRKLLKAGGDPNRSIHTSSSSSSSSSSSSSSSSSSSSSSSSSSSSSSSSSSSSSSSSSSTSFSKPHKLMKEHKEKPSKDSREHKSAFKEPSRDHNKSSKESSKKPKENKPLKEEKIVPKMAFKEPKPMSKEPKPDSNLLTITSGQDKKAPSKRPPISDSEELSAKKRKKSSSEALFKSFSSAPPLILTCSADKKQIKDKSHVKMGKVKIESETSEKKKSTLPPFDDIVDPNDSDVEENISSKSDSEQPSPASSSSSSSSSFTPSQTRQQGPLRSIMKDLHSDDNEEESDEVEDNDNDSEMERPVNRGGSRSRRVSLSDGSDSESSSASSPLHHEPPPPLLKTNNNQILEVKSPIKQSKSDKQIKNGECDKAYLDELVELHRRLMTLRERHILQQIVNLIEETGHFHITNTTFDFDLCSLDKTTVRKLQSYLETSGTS
E-sel inducer: induces E-selectin expression in human endothelial cells. AID 686992. P16581. 260,000 tested, 0.37% active. HUVEC E-selectin immunofluorescence imaging; normalized: neutral wells 0, TNF-alpha wells 100. activation, % at 7.58 µM;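 active = mean E-selectin-positive cell signal at least 10% of the positive control, reached in at least 60% of replicates, without over 20% cell loss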
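Test system: HUVEC | Signal: Immunofluorescence imaging | Read-out: Percent E-selectin-positive cells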
RAD54 branch: RAD54 (human) branch migration inhibition; Q92698; inhibition, % at 10.4 µM; AID 602329; 360,000 tested, 0.14% active; RAD54 Holliday junction branch migration, FAM/BHQ fluorescence;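 active = mean normalized replicate activity at least 40 and at least half of replicates scoring 40 or more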;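 also: 0% = median of neutral control wells and 100% = median of positive control wells; inhibitors cause a drop in the FAM fluorescence signal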
RAD52 anneal inh: RAD52 (human) annealing inhibition | 360,000 tested, 0.46% active | inhibition, % at 18.7 µM | AID 651710 | recombinant RAD52 DNA annealing, FRET fluorescence;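 active = every replicate showing at least 50% inhibition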
Starred values were filed as active, the others as inactive.

Screening CNC(=S)N1CCc2cc(OC)c(OC)cc2C1COc1ccc(F)cc1 (stereo unspecified) returned INS-1E GSIS act -14, rRNA inh HTS -4, MLL AF4-AF9 inh -6 and RAD52 anneal inh -6.
Screening CN(C)C(=O)[C@H]1[C@H](CO)[C@H]2Cn3c(ccc(C4=CCCC4)c3=O)[C@H]2N1C(=O)Cc1cccnc1 returned INS-1E GSIS act 12, rRNA inh HTS 6, MLL AF4-AF9 inh 0, E-sel inducer 0, RAD54 branch 2 and RAD52 anneal inh -17.
Screening C[C@H]1CN([C@@H](C)CO)C(=O)c2c(c3ccccc3n2C)-c2ccccc2CO[C@@H]1CN(C)Cc1ccc(O)cc1 returned INS-1E GSIS act -2, rRNA inh HTS -2, MLL AF4-AF9 inh 0, E-sel inducer 0 and RAD52 anneal inh 22.
For CCOC(=O)c1sc(N2C(=O)C(O)=C(C(=O)c3ccco3)C2c2ccc([N+](=O)[O-])cc2)nc1C (stereo unspecified) the results were INS-1E GSIS act 3, rRNA inh HTS -18*, MLL AF4-AF9 inh 5, E-sel inducer 1, RAD54 branch -5 and RAD52 anneal inh -27.
Screening Cc1ccccc1Nc1c(-c2ccccn2)nc2ccccn12 returned INS-1E GSIS act -7, rRNA inh HTS -54*, MLL AF4-AF9 inh 42* and RAD52 anneal inh 15.
`Nc1c(-c2ccccc2)c(CSc2nc3ccccc3[nH]2)nn1-c1ccc(Cl)cc1` gave INS-1E GSIS act -17, rRNA inh HTS -19*, MLL AF4-AF9 inh 2, E-sel inducer 0 and RAD52 anneal inh -14.
For Cc1cc(N2CCOCC2)nc2ccc(NC(=S)NCCN(C)C)cc12 the results were INS-1E GSIS act 0, rRNA inh HTS 8, MLL AF4-AF9 inh 2, E-sel inducer 0, RAD54 branch 30 and RAD52 anneal inh 43.
`Cc1[nH]nc(-c2ccc(O)cc2O)c1Oc1ccccc1` gave INS-1E GSIS act -32, rRNA inh HTS -13*, MLL AF4-AF9 inh 5, RAD54 branch 5 and RAD52 anneal inh -15.
CC(=O)CSc1nc2c(c(=O)[nH]c(=O)n2C)n1Cc1ccccc1Cl was read as INS-1E GSIS act 59*, rRNA inh HTS -9, MLL AF4-AF9 inh -4, RAD54 branch 3 and RAD52 anneal inh -7.
Cc1cc(C)c2[nH]c(O)c(N=NC(=S)NCC3CCCO3)c2c1 (stereo unspecified) was read as INS-1E GSIS act 69*, E-sel inducer -1 and RAD54 branch 7.
O=C(Nc1ccccc1F)Nc1cc(S(=O)(=O)N2CCOCC2)ccc1N1CCCC1 was read as INS-1E GSIS act -20, rRNA inh HTS -19*, MLL AF4-AF9 inh 3, E-sel inducer 2 and RAD52 anneal inh -25.
For COc1ccc(N2CCC(CNC(=S)Nc3c(C)cc(C)cc3C)C2)cc1 (stereo unspecified) the results were INS-1E GSIS act 27, rRNA inh HTS -16, MLL AF4-AF9 inh 23, E-sel inducer 2 and RAD52 anneal inh 34.
`CCC(=O)Nc1nc2ccc(NC(=O)c3cc(OC)c(OC)c(OC)c3)cc2s1` gave INS-1E GSIS act -5, rRNA inh HTS -36*, MLL AF4-AF9 inh 2, E-sel inducer 1, RAD54 branch -6 and RAD52 anneal inh -12.
Screening COc1ccc(NC(=O)Cc2ccc(C)c(C)c2)cc1S(=O)(=O)N1CCCCC1 returned INS-1E GSIS act -10, rRNA inh HTS -29*, MLL AF4-AF9 inh 1, E-sel inducer 0 and RAD52 anneal inh -23.
Cc1cccc(NC(=O)CC23CC4CC(C2)CC(n2nnc(C)n2)(C4)C3)c1 was read as INS-1E GSIS act -27, rRNA inh HTS -23*, MLL AF4-AF9 inh -1, RAD54 branch 1 and RAD52 anneal inh -22.
For CSCCC(C(=O)NCc1ccccc1)n1c(-c2ccc3c(c2)CCO3)nc2ccccc21 (stereo unspecified) the results were rRNA inh HTS -17*, MLL AF4-AF9 inh -5, E-sel inducer 0 and RAD52 anneal inh -39.
For C[C@@H]1CCCCO[C@@H](CN(C)C(=O)NC2CCCCC2)[C@H](C)CN([C@@H](C)CO)C(=O)c2cc(NC(=O)c3ccncc3)ccc2O1 the results were INS-1E GSIS act -15, rRNA inh HTS 1, MLL AF4-AF9 inh -4, E-sel inducer 0, RAD54 branch 3 and RAD52 anneal inh -11.
For COc1ccc(CN(C)C[C@H]2Oc3c(NC(=O)Nc4ccc(OC)cc4)cccc3C(=O)N([C@@H](C)CO)C[C@H]2C)cc1 the results were INS-1E GSIS act 3, rRNA inh HTS 2, MLL AF4-AF9 inh 3, E-sel inducer 1, RAD54 branch 2 and RAD52 anneal inh 16.
Screening O=C(C[C@@H]1C[C@@H]2c3cc(NS(=O)(=O)c4ccc(F)cc4)ccc3O[C@@H]2[C@H](CO)O1)NCCN1CCCCC1 returned INS-1E GSIS act 10, rRNA inh HTS 2, MLL AF4-AF9 inh 6, E-sel inducer 0, RAD54 branch -7 and RAD52 anneal inh 6.
O=C(C[C@H]1CC[C@@H]2[C@H](COC[C@@H](O)CN2Cc2cc(F)cc(F)c2)O1)NCc1cccc(F)c1 was read as INS-1E GSIS act -7, rRNA inh HTS -3, MLL AF4-AF9 inh -2, E-sel inducer 0, RAD54 branch 8 and RAD52 anneal inh 8.
Screening C[C@H](CO)N1C[C@H](C)[C@H](CN(C)CC2CC2)Oc2cc(-c3ccc(C#N)cc3)ccc2S1(=O)=O returned INS-1E GSIS act -1, rRNA inh HTS -1, MLL AF4-AF9 inh 5, E-sel inducer 0, RAD54 branch -9 and RAD52 anneal inh 2.
COc1cccc(/C=C/C(=O)OCC(=O)N2c3ccccc3CC2C)c1 (stereo unspecified) was read as INS-1E GSIS act -36, rRNA inh HTS -18*, MLL AF4-AF9 inh 4, E-sel inducer 0, RAD54 branch -8 and RAD52 anneal inh -18.
For CC(C)(C)N(Cc1ccccc1)C(=O)COC(=O)c1ccc(Br)o1 the results were INS-1E GSIS act -17, rRNA inh HTS -32, MLL AF4-AF9 inh 1, RAD54 branch 2 and RAD52 anneal inh -13.
Screening CC(C)OC(=O)c1ccc(NCc2cc(O)ccc2O)cc1 returned rRNA inh HTS -28, MLL AF4-AF9 inh 8, E-sel inducer 0 and RAD52 anneal inh 0.
C[C@@H]1CN([C@H](C)CO)C(=O)c2cccc(NS(=O)(=O)c3ccc(Cl)cc3)c2O[C@@H]1CN(C)Cc1ccncc1 was read as INS-1E GSIS act 22, rRNA inh HTS 1, MLL AF4-AF9 inh 4, E-sel inducer 0, RAD54 branch 5 and RAD52 anneal inh -6.
Screening Cc1cc(C)c(S(=O)(=O)Nc2ccc(Cl)cn2)c(C)c1 returned INS-1E GSIS act -16, rRNA inh HTS -31*, MLL AF4-AF9 inh -2, E-sel inducer -1, RAD54 branch -1 and RAD52 anneal inh -13.
For C[C@@H]1CN([C@@H](C)CO)C(=O)Cc2cc(NC(=O)Cc3cn(C)c4ccccc34)ccc2O[C@H]1CN(C)Cc1ccc(C(F)(F)F)cc1 the results were INS-1E GSIS act 3, rRNA inh HTS 5, MLL AF4-AF9 inh -4, E-sel inducer 61*, RAD54 branch 5 and RAD52 anneal inh -15.
